Experimental data: ChEMBL document CHEMBL1152561, “Evaluation of delocalized lipophilic cationic dyes as delivery vehicles for photosensitizers to mitochondria” (Bioorg Med Chem, 2009)
Activity calls are given as the source filed them. No cut-off for these calls is given here.

How the values were obtained:
R3230AC [1] = experiment: Cytotoxicity against rat R3230AC cells up to 20 uM for 24 hrs in dark; type: functional, cell-based
[2] = n-Octanol-phosphate buffer partition coefficient, log D at pH 7.4 by shake-flask method; type: physicochemical
In short: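 Dye was added to saturation in equal volumes (2 mL) of n-octanol and pH 7.4 phosphate buffer. The mixture was sonicated 30 min and left to settle 4 h. Each layer was diluted in dichloromethane and absorbance measured. Log D7.4 was taken from the ratio of absorbances between the two layers.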

R3230AC [3] = experiment: Cellular uptake in rat R3230AC cells measured per cell at 10 uM after 24 hrs; type: ADME, cell-based
In short: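 R3230AC cells were grown in α-MEM with 10% bovine growth serum at 37 °C and 5% CO2. Dyes were diluted from 2 mM DMSO stocks. Intracellular dye content was measured by fluorescence at dye-appropriate excitation and emission wavelengths and converted using a fluorescence calibration curve.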

R3230AC [4] = experiment: Phototoxicity in rat R3230AC cells irradiated with halogen lamp pretreated 24 hrs before irradiation by MTT assay; type: functional, cell-based; details: light or radiation study
In short: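 Cells were seeded at 1.0–1.5 × 10^4 per well, grown 24 h, then given 1–20 µM dye in complete medium for 24 h. After two saline rinses, cells in clear medium were irradiated with halogen broadband light (400–850 nm, water-filtered) at 3 mW cm−2 for 1 h while orbiting. They were refed and grown 24 h more. Viability was read by MTT as a percentage of light-exposed dye-free controls.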

R3230AC [5] = experiment: Stability in rat R3230AC cell lysate at 10 uM after 24 hrs; type: ADME, cell-based
In short: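 Cells seeded at 2.0–3.0 × 10^4 per well were grown 24 h, then exposed to dye in complete medium for 24 h. After two 0.9% NaCl rinses, cells were lysed in DMSO. Fluorescence (excitation 550 nm, emission 555–750 nm) was compared with dye in DMSO, including the ratio of the 580 and 650 nm peaks.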

| logD [2] | Activity (R3230AC [3]) | Stability (R3230AC [5]) | SMILES | Activity (R3230AC [1]) | IC50 (R3230AC [4]) |
| --- | --- | --- | --- | --- | --- |
| 2.3 | 5.6 fmol |  | Oc1ccc(-c2c3nc(c(-c4ccccc4)c4ccc([nH]4)c(-c4ccccc4)c4nc(c(-c5ccccc5)c5ccc2[nH]5)C=C4)C=C3)cc1 | inactive |  |
| 3.53 |  | Stable | CCN(CC)c1ccc2c(-c3ccccc3C(=O)OCCCOc3ccc(-c4c5nc(c(-c6ccccc6)c6ccc([nH]6)c(-c6ccccc6)c6nc(c(-c7ccccc7)c7ccc4[nH]7)C=C6)C=C5)cc3)c3ccc(=[N+](CC)CC)cc-3oc2c1.[I-] | inactive | 3.95 µM |
| 0.79 | 68.2 fmol |  | CN(C)c1ccc2cc3ccc(N(C)C)cc3[n+](CCCOc3ccc(-c4c5nc(c(-c6ccccc6)c6ccc([nH]6)c(-c6ccccc6)c6nc(c(-c7ccccc7)c7ccc4[nH]7)C=C6)C=C5)cc3)c2c1.[I-] |  | 3.28 µM |
|  |  |  | CCN(CC)c1ccc2c(-c3ccccc3C(C)=O)c3ccc(=[N+](CC)CC)cc-3oc2c1 | inactive |  |
| 2.2 |  |  | CCN(CC)c1ccc2c(-c3ccccc3C(=O)O)c3ccc(=[N+](CC)CC)cc-3oc2c1 [RHODAMINE B] |  |  |
| -0.99 |  |  | CN(C)c1ccc2cc3ccc(N(C)C)cc3nc2c1 |  | 2.29 µM |
